Measured values taken from ChEMBL document CHEMBL1135455, “3-Aminopyrrolidinone farnesyltransferase inhibitors: design of macrocyclic compounds with improved pharmacokinetics and excellent cell potency” (J Med Chem, 2002).

Key:
[1] = molecular target: T1, Protein farnesyltransferase (Homo sapiens, UniProt P49354+P49356); experiment: Inhibition of human farnesyltransferase in an enzyme assay.
[2] = molecular target: T2, Protein farnesyltransferase (Rattus norvegicus, UniProt Q02293+Q04631); experiment: Inhibition of Farnesyltransferase in H-ras-transformed Rat cells by radiotracer assay (CRAFTI)
[3] = molecular target: Geranylgeranyl transferase type I (Homo sapiens, UniProt P49354+P53609); experiment: Inhibitory activity against geranylgeranyl transferase; type: protein-complex assay
[4] = molecular target: T1, Protein farnesyltransferase; experiment: Inhibition of Farnesyltransferase at 10 pM enzyme concentration
[5] = molecular target: T1, Protein farnesyltransferase; experiment: Inhibition of HDJ2 farnesylation in PSN-1 cells over 7 hr assay in the presence of 50% human serum.; type: functional, cell-based
[6] = Pharmacokinetic data at 0.5 mg/kg dose given to dogs intravenously.; type: ADME, organism-based, Canis lupus familiaris; set-up: dose 0.5 mg/kg, route intravenous; details: dog, iv; for half-life / Vd: in vivo; for Vd: read-out: Vdss; for clearance: plasma, read-out: Clp
Outline: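 Compound was given intravenously in DMSO to two dogs, in some cases as a mixture with five other compounds. Plasma levels were measured by LC-MS.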

[7] = molecular target: T3, Cytochrome P450 3A4 (Homo sapiens, UniProt P08684); experiment: (§1) Inhibition of human Cytochrome P450 3A4 by macrocycles
[8] = molecular target: T1, Protein farnesyltransferase; experiment: Inhibition of HDJ2 farnesylation in PSN-1 cells over 7 hr assay; type: functional, cell-based
[9] = molecular target: T2, Protein farnesyltransferase; experiment: Inhibition of Farnesyltransferase in cells, evaluated in a radiotracer assay for farnesyltransferase inhibition (CRAFTI), in cultured H-ras-transformed Rat cells
[10] = Pharmacokinetic data at 1 mg/kg dose given to dogs intravenously; type: ADME, organism-based, Canis lupus familiaris; set-up: dose 1 mg/kg, route intravenous; details: dog, iv
Outline: (§2)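 Dogs, two per compound, dosed intravenously in DMSO or orally as a 0.5% methocellulose suspension. Some compounds were given intravenously as a cassette with five other compounds. Plasma levels were quantitated by LCMS.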

[11] = suboptimal plasma half-life caused a10% prolongation of QTc interval in dogs at a plasma level of […]; type: ADME, organism-based, Canis lupus familiaris; details: dog
[12] = Oral bioavailability of active FTIs in dogs; type: ADME, organism-based, Canis lupus familiaris; details: dog, in vivo
[13] = Pharmacokinetic data for dose given to dogs intravenously (oral PK study in parentheses); type: ADME, organism-based, Canis lupus familiaris; details: dog, in vivo
Outline: as §2

[14] = molecular target: T3, Cytochrome P450 3A4; experiment: as §1; type: ADME
Outline: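 Pooled liver microsomes, dog (7) or human (8, 9), at 0.25 mg protein/mL were incubated 10 min with 75 µM testosterone and an NADPH-generating system, with or without compound (0.05-100 µM). 6β-Hydroxytestosterone was quantified by LC-MS/MS against a cortisone internal standard. IC50 was taken from product formed relative to the control incubation.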

[15] = molecular target: T1, Protein farnesyltransferase; experiment: Inhibition of HDJ2 farnesylation in PSN-1 cells over 7 hr assay in the presence of 50% human serum; type: functional, cell-based
[16] = molecular target: Voltage-gated inwardly rectifying potassium channel KCNH2 (Homo sapiens, UniProt Q12809); experiment: Inflection point affinity for binding to K+ channel HERG.; details: IP
[17] = molecular target: T1, Protein farnesyltransferase; experiment: Inhibition of Farnesyltransferase at 10 pM enzyme concentration; remark: listed apart in the source
[18] = molecular target: T3, Cytochrome P450 3A4; experiment: Inhibition of dog Cytochrome P450 3A by macrocycles
[19] = Bioavailability in dog (dose 1 mg/kg i.v.); details: in vivo, iv
[20] = Clearance in dog (dose 1 mg/kg i.v.); details: plasma, iv

T3 sequence (P08684 whole entry): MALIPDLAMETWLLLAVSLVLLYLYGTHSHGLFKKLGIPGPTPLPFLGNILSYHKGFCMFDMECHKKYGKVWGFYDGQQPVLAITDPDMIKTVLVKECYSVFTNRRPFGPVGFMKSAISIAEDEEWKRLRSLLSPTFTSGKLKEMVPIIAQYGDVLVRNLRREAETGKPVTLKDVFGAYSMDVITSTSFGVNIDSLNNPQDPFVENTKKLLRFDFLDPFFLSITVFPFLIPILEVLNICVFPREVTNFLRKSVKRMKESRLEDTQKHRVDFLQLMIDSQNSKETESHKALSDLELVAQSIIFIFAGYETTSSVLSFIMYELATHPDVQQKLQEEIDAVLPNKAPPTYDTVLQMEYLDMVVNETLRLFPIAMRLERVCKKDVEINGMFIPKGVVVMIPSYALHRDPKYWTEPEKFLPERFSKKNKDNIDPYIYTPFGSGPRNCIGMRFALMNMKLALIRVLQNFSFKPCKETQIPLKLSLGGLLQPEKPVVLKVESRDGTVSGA
Chain of Voltage-gated inwardly rectifying potassium channel KCNH2 (Q12809 whole entry): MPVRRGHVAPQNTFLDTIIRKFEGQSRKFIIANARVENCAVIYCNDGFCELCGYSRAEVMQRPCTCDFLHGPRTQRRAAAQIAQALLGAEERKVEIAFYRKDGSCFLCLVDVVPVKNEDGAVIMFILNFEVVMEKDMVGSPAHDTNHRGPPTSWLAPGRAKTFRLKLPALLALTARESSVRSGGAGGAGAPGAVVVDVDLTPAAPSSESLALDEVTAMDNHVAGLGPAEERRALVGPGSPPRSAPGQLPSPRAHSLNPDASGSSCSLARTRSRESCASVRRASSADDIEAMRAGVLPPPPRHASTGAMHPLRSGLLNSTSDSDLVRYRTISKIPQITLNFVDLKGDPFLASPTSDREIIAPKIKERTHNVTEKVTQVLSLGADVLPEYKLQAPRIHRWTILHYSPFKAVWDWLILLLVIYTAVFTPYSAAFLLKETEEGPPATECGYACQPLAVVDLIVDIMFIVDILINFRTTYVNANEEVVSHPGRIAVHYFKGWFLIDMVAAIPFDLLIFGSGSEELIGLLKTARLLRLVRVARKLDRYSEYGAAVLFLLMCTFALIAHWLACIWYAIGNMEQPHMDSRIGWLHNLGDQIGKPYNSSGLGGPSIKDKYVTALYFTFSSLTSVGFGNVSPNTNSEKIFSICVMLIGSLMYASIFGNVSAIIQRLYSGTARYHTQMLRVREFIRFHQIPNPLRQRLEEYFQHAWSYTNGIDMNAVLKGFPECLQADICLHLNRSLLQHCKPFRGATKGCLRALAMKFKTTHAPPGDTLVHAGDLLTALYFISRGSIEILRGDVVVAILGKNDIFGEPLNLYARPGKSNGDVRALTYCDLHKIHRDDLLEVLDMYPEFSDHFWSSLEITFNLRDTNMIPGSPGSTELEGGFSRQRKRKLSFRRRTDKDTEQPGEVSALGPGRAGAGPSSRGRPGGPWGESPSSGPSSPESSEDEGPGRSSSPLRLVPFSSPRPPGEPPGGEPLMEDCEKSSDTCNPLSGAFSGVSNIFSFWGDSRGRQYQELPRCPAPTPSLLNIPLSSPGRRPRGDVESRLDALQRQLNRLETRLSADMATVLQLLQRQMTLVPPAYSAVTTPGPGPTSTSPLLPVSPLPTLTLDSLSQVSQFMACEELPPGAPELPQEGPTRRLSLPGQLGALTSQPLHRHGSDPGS

| Structure (SMILES) | IC50 [1] | IC50 [3] | half-life [6] | Vd [6] | clearance [6] | IC50 [9] | further results |
| --- | --- | --- | --- | --- | --- | --- | --- |
| N#Cc1ccc2cc1Oc1cc(Cl)cc(c1)CN1CCC(NCc3cncn3C2)C1=O (stereo unspecified) | 23 nM | > 20000 nM | – | – | – | – | IC50 [2]: 6.4 nM |
| N#Cc1ccc2cc1Oc1cccc(c1)-c1ccccc1N1CCC(NCc3cncn3C2)C1=O (stereo unspecified) | 1.3 nM | 810 nM | 0.88 h | 0.61 L/kg | 8 mL/min/kg | 0.032 nM | IC50 [4]: 0.06 nM; EC50 [5]: 0.58 nM; IC50 [7]: < 50 nM; EC50 [8]: 0.67 nM |
| N#Cc1ccc2cc1Oc1cccc(c1)C(c1cccc(Cl)c1)N1CCC(NCc3cncn3C2)C1=O (single isomer, unassigned; diastereomer B) | 2.5 nM | 7000 nM | – | – | – | 200 nM | – |
| N#Cc1ccc(Cn2cncc2CN[C@H]2CCN(Cc3cccc(Cl)c3)C2=O)cc1 | – | – | – | – | – | – | half-life ([10]; in vivo): 1.1 h; Vd ([10]; in vivo, read-out: Vdss): 0.45 L/kg; clearance ([10]; plasma, read-out: Clp): 5.8 mL/min/kg; half-life [11]: 1.1 h; IC50 [7]: 1000 nM; bioavailability [12]: 81%; bioavailability [13]: 81% |
| N#Cc1ccc2cc1Oc1ccc3cccc(c3c1)N1CC[C@@H](NCc3cncn3C2)C1=O | 1.6 nM | – | – | – | – | 4.4 nM | – |
| N#Cc1ccc2cc1Oc1ccc3cccc(c3c1)N1CC[C@H](NC(=O)Cc3cncn3C2)C1=O | – | – | 1.7 h | 0.19 L/kg | 1.5 mL/min/kg | 6.8 nM | IC50 [14]: 8100 nM |
| N#Cc1ccc2cc1Oc1ccc3c(c1)[C@@H](CCC3)N1CC[C@@H](NCc3cncn3C2)C1=O [(1R,5R)-30-OXO-19-OXA-2,6,10,12-TETRAAZAHEXACYCLO[18.6.2.1^{2,5}.1^{14,18}.0^{8,12}.0^{23,27}]TRIACONTA-8,10,14(29),15,17,20(28),21,23(27)-OCTAENE-17-CARBONITRILE (STRUCTURAL MIX)] | < 1 nM | 390 nM | 0.48 h | 0.36 L/kg | 7.3 mL/min/kg | 0.054 nM | EC50 [15]: 0.25 nM; EC50 [8]: 0.18 nM |
| CN1Cc2cncn2Cc2ccc(C#N)c(c2)Oc2ccc3cccc(c3c2)N2CCC1C2=O (stereo unspecified) | 4.9 nM | 2200 nM | 10.1 h | 0.21 L/kg | 0.26 mL/min/kg | 39 nM | IC50 [7]: 5000 nM |
| N#Cc1ccc2cc1Oc1cccc(c1)C(c1ccccc1)N1CCC(NCc3cncn3C2)C1=O (single isomer, unassigned; diastereomer B) | 10 nM | 5800 nM | – | – | – | – | IC50 [2]: 34 nM |
| N#Cc1ccc2cc1Oc1cccc(c1)C(c1cccc(Cl)c1)N1CCC(NCc3cncn3C2)C1=O (single isomer, unassigned; diastereomer A) | 25 nM | 820 nM | – | – | – | – | IC50 [2]: 210 nM |
| CN1Cc2cncn2Cc2ccc(C#N)c(c2)Oc2ccc3c(c2)C(CC3)N2CCC1C2=O (stereo unspecified) | 1.4 nM | > 20000 nM | – | – | – | 0.64 nM | IC50 [16]: 2600 nM |
| N#Cc1ccc2cc1Oc1ccc3c(c1)[C@@H](CCO3)N1CC[C@H](NCc3cncn3C2)C1=O | – | – | – | – | – | 1.8 nM | – |
| N#Cc1ccc2cc1Oc1ccc3c(c1)[C@@H](CCC3)N1CC[C@H](NCc3cncn3C2)C1=O | 1.5 nM | 2200 nM | – | – | – | 0.21 nM | EC50 [5]: 4.4 nM; EC50 [8]: 3 nM |
| N#Cc1ccc2cc1Oc1cccc(c1)CN1CC[C@H](NCc3cncn3C2)C1=O | 54 nM | – | – | – | – | – | IC50 [2]: 13 nM |
| CC1c2ccc(C#N)c(c2)Oc2cccc(c2)CN2CCC(NCc3cncn31)C2=O (single isomer, unassigned; diastereomer A) | 170 nM | > 20000 nM | – | – | – | 74 nM | – |
| N#Cc1ccc2cc1Oc1ccc3cccc(c3c1)N1CCC(NCCc3cncn3C2)C1=O (stereo in doubt; 66) | – | – | – | – | – | 0.32 nM | IC50 [17]: 0.19 nM; EC50 [5]: 7.5 nM; IC50 [18]: 600 nM; Vd [19]: 0.57 L/kg; bioavailability [19]: 92%; half-life [19]: 2 h; clearance [20]: 3.9 mL/min/kg; IC50 [7]: 6000 nM; EC50 [8]: 4.3 nM |
| N#Cc1ccc2cc1Oc1ccc(Br)c(c1)CN1CCC(NCc3cncn3C2)C1=O (stereo unspecified) | 1.4 nM | 9200 nM | 1.6 h | 0.53 L/kg | 3.2 mL/min/kg | 0.19 nM | EC50 [5]: 1 nM; IC50 [7]: 6100 nM; EC50 [8]: 1.6 nM |
| N#Cc1ccc2cc1Oc1ccc3cccc(c3c1)N1CCN(CC1=O)Cc1cncn1C2 | – | – | – | – | – | 0.29 nM | – |
| CC1c2ccc(C#N)c(c2)Oc2cccc(c2)CN2CCC(NCc3cncn31)C2=O (single isomer, unassigned; diastereomer B) | 1.9 nM | – | 0.78 h | 0.69 L/kg | 12 mL/min/kg | 0.87 nM | IC50 [18]: 6100 nM |
| CN1CCc2cncn2Cc2ccc(C#N)c(c2)Oc2ccc3cccc(c3c2)N2CC[C@H]1C2=O | – | – | 1.9 h | 0.25 L/kg | 1.4 mL/min/kg | 0.21 nM | – |
| CN1CCc2cncn2Cc2ccc(C#N)c(c2)Oc2ccc3cccc(c3c2)N2CC[C@@H]1C2=O | – | – | – | – | – | 0.57 nM | – |
| N#Cc1ccc2cc1Oc1ccc3c(c1)[C@H](CC3)N1CC[C@H](NCc3cncn3C2)C1=O | – | – | – | – | – | 93 nM | – |
| N#Cc1ccc2cc1Oc1cccc(c1)CN1CC[C@@H](NCc3cncn3C2)C1=O | – | – | – | – | – | 0.66 nM | EC50 [15]: 13 nM; IC50 [17]: 2 nM; EC50 [8]: 6.1 nM |
| N#Cc1ccc2cc1Oc1ccc3c(c1)[C@H](CC3)N1CC[C@@H](NCc3cncn3C2)C1=O | – | – | 4.2 h | 0.5 L/kg | 1.3 mL/min/kg | 41 nM | IC50 [18]: 14800 nM; IC50 [7]: 2800 nM |
| N#Cc1ccc2cc1Oc1ccc3c(c1)[C@@H](CCO3)N1CC[C@@H](NCc3cncn3C2)C1=O | – | – | – | – | – | 0.063 nM | Vd [19]: 0.34 L/kg; half-life [19]: 0.9 h; clearance [20]: 5.5 mL/min/kg |
| N#Cc1ccc2cc1Oc1ccc3c(c1)[C@@H](CC3)N1CC[C@@H](NCc3cncn3C2)C1=O | – | – | 1.7 h | 0.27 L/kg | 2.1 mL/min/kg | 0.22 nM | IC50 [18]: 10400 nM; IC50 [7]: 6600 nM |
| N#Cc1ccc2cc1Oc1ccc3cccc(c3c1)N1CC[C@@H](NC(=O)Cc3cncn3C2)C1=O | – | – | – | – | – | 13 nM | – |
| N#Cc1ccc2cc1Oc1cccc(c1)C(c1ccccc1)N1CCC(NCc3cncn3C2)C1=O (stereo in doubt; 26A) | 58 nM | 1600 nM | – | – | – | 230 nM | – |
| N#Cc1ccc2cc1Oc1ccc3cccc(c3c1)N1CC[C@H](NCc3cncn3C2)C1=O | – | – | – | – | – | 3.8 nM | EC50 [5]: 130 nM; EC50 [8]: 48 nM |
| N#Cc1ccc2cc1Oc1ccc3cccc(c3c1)N1CCC(NCCc3cncn3C2)C1=O (stereo in doubt; 67) | – | – | – | – | – | 0.44 nM | – |
